High-throughput results (PubChem)
Rows were chosen to be rich in hits. Some 4.5% of all compounds tested hit in one or more screens of this group.
OX1R antag-1: blocks the human orexin 1 receptor; O43613; OX1R-expressing cells, FRET antagonist read-out; inhibition, % at 6.6 µM; hit rate 1.8% among 330,000; in the data active = inhibition mostly above about 38%, no sharp cut-off; inactive = mostly below about 40%
Target sequence (O43613 whole entry, looked up): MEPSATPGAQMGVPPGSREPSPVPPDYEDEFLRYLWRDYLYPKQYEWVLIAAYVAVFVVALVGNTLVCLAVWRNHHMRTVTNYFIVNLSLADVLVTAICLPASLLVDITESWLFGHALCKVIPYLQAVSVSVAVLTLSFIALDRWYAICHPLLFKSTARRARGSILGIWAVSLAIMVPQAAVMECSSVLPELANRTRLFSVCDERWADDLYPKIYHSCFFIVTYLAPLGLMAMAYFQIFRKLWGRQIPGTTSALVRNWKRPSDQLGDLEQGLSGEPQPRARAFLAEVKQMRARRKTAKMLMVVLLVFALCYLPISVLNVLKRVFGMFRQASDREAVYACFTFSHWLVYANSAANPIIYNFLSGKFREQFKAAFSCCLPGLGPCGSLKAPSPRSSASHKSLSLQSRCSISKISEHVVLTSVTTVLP
GPR7 antagonist: antagonists of human GPR7 (neuropeptides B/W receptor 1) | P48145 | GPR7-expressing cells, fluorescence antagonist assay | inhibition, % at 4.4 µM | hit rate 1.1% among 290,000 | AID 1861; in the data active = inhibition above about 16%, passing the limit was not always enough;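 also: cells stimulated with the agonist NPW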
Target sequence (P48145 whole entry, looked up): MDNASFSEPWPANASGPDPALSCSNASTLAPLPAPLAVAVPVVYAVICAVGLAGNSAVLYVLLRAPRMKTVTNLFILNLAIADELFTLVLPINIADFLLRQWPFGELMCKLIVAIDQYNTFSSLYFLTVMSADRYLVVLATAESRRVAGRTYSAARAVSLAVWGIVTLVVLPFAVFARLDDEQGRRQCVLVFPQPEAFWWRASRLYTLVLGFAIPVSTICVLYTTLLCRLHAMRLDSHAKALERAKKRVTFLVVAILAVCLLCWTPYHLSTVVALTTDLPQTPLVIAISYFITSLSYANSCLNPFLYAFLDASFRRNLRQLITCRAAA
CHO parental Ca: signal in parental CHO cells, OX1R antagonist counter-screen; parental CHO-K1, ATP-induced calcium, Fluo-8 fluorescence; inhibition, % at 5.6 µM; hit rate 0.63% among 330,000; AID 463079;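 active = inhibition above that plate's mean sample inhibition plus 3 SD, cut at about 26% in these data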
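test system = CHO parental line | reagent = ATP stimulus | measured by = intracellular calcium via Fluo-8 no-wash fluorescent dye | control set = ATP and no-ATP DMSO wells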
OX1R antag-2: antagonists of human orexin 1 receptor | CHO/OX1R cells, Fluo-8 calcium fluorescence, orexin A | hit rate 0.43% among 330,000 | AID 434989 | inhibition, % at 5 µM;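 active = inhibition above its plate's threshold, mean inhibition of all tested compounds on the plate plus 3 SD, cut at about 37% in these data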
TAAR1 antagonist: human TAAR1 antagonism. Q96RJ0. hit rate 1.5% among 360,000. CHO RD-HGA16 TAAR1, Fluo-8 calcium fluorescence, antagonist. inhibition, % at 3 µM;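 active = inhibition above a per-plate cutoff, the mean inhibition of test compounds on that plate plus 3 SD, cut at about 49% in these data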
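Material: CHO RD-HGA16 cells bearing hTAAR1; compound dosing: one-point dosing, 3 µM nominal final; schedule: dye loading 75 min at 37 °C, then 30 min room temperature; measured by: calcium fluorescence with Fluo-8; control set: vehicle and agonist controls; replication: n of 1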
TAAR1 agonist: human TAAR1 agonism; Q96RJ0; CHO RD-HGA16 TAAR1, Fluo-8 calcium fluorescence; vehicle wells 0%, saturating PEA agonist 100%; activation, % at 3 µM; hit rate 0.99% among 360,000; AID 624467;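 active = activation above the mean activation of all test compounds in the run plus 3 SD, cut at about 38% in these data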
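Test system: RD-HGA16 (CHO) cells co-expressing Gα16 and hTAAR1 | Doses: Single dose, 3 µM | Schedule: 17-24 h seeding, 75 min 37 °C dye, 30 min RT | Evaluation: % activation from peak over basal fluorescence ratio, DMSO-to-PEA scaled | Technique: Kinetic Fluo-8 calcium fluorescence | Benchmarks: Low control DMSO, high control PEA (EC100)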
OX1R Ca confirm: OX1R (human) antagonism, confirmed | inhibition, % at 5 µM | AID 492963 | shares compounds with OX1R antag-2 | hit rate 38% among 1,100 | CHO/OX1R cells, orexin A calcium Fluo-8 fluorescence; in the data active = inhibition above about 29%
CHO Ca counter: counter-screen: parental CHO calcium response change, triplicate | inhibition, % at 5.6 µM | shares compounds with OX1R antag-2 | hit rate 9.3% among 1,100 | parental CHO-K1, ATP-induced calcium, Fluo-8 fluorescence;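 active = inhibition above a per-plate limit, the mean inhibition of that plate's test compounds plus 3 SD, cut at about 25% in these data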
OX1R HTRF confirm: confirmation of human orexin 1 receptor antagonists, HTRF format | inhibition, % at 6.6 µM | shares compounds with OX1R antag-1 | hit rate 49% among 1,800 | OX1R-expressing cells, HTRF antagonist assay; in the data active = inhibition above about 55%;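 also: CHO cells expressing OX1R stimulated with orexin A at about EC80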
CHO-K1 HTRF cnt: signal in parental CHO-K1 cells, OX1R antagonist counter-screen | HTRF counterscreen | hit rate 48% among 1,800 | shares compounds with OX1R antag-1 | inhibition, % at 6.6 µM; in the data active = inhibition above about 17%
Numbers stand for hits; i = inactive; nt = no result shown.

SMILES	OX1R antag-1	GPR7 antagonist	CHO parental Ca	OX1R antag-2	TAAR1 antagonist	TAAR1 agonist	OX1R Ca confirm	CHO Ca counter	OX1R HTRF confirm	CHO-K1 HTRF cnt
O=C(O)CCNc1nc(-c2ccccc2)nc2ccccc12	i	i	i	i	i	i	nt	nt	nt	nt
COCCN1Cc2cc(C(=O)OC)c3c(c2C1=O)c1cc(F)ccc1n3S(=O)(=O)c1ccc(C)cc1	nt	nt	nt	nt	i	i	nt	nt	nt	nt
CN(/N=C/c1cc([N+](=O)[O-])ccc1O)c1ccccc1	73.0	i	i	49.5	i	i	47.5	i	93.1	i
Cc1cc(-c2ccc(C)c(S(=O)(=O)NCc3ccc(Br)cc3)c2)on1	i	i	i	i	i	i	nt	nt	nt	nt
O=C1NCC(c2ccccc2)C1C(=O)N/N=C\c1ccc(-c2cccc(Cl)c2Cl)o1 (stereo unspecified)	100.7	i	i	86.7	i	i	69.2	i	86.9	i
COc1ccc(OC)c(CCNC(=O)Cn2ccc3cc(S(=O)(=O)N4CCCC4)ccc32)c1	54	i	i	i	i	i	i	i	63	i
Cc1ccccc1-c1cc2nc(NCc3ccc4occc4c3)n(C)c(=O)c2s1	nt	nt	nt	nt	i	i	nt	nt	nt	nt
Cc1ccnc2ccc(-c3nc4ccccc4o3)cc12	92.0	i	i	40.8	i	i	48.1	i	93.6	i
CC(=O)N(Cc1ccccc1)c1nccs1	nt	nt	nt	nt	i	i	nt	nt	nt	nt
CCN(CC)c1ccc2cc(-c3nc4ccccc4n3C)c(=O)oc2c1	82.6	17.0	i	95.1	55.1	i	84.1	i	88.9	i
COc1ccc(CCNC(=O)CCC(=O)NC2CCCC(C)C2C)cc1OC (stereo unspecified)	i	i	i	i	i	i	nt	nt	nt	nt
O=[N+]([O-])c1cccc(-c2nc(-c3cccs3)c(-c3cccs3)[nH]2)c1	99	i	i	i	58	i	i	i	74	i
C=C(C)Cn1c(=O)c2c(nc3n2CCCN3CCc2ccccc2)n(C)c1=O	i	i	i	i	i	i	nt	nt	nt	nt
Nc1cc(=O)[nH]c(SCC(=O)NCCC2=CCCCC2)n1	i	nt	i	i	i	i	nt	nt	nt	nt
COc1ccc(-c2cc3nc(-c4ccccc4)cc(N4CCC5(CC4)OCCO5)n3n2)cc1	50	i	i	67	i	i	31	i	68	i
O=S(=O)(CCOc1ccccc1)c1nc2ccccc2[nH]1	86	i	i	i	i	i	i	i	i	i
COc1cccc(NC(=O)[C@@H]2CCCN2S(=O)(=O)c2cccc3cccnc23)c1	84	nt	i	47	i	i	50	i	84	i
O=C(O)c1ccc2c(c1Nc1ccccc1)C(=O)c1ccccc1C2=O	i	i	i	i	i	i	nt	nt	nt	nt
Cc1ccc(Cn2nc(C)cc2C(=O)Nc2ccc(Cl)cc2)cc1	56	i	i	i	i	i	i	i	62	i
O=C(Nc1cccc([N+](=O)[O-])c1)OCc1ccc2c(c1)OCO2	nt	nt	nt	nt	i	i	nt	nt	nt	nt
Cc1ccc([C@@H]2CC=C(C(=O)O)[C@H](c3cccc(Cl)c3)N2S(=O)(=O)c2ccccc2C)cc1	86	nt	i	81	i	i	48	i	89	i
O=C(COC(=O)c1cc(Br)ccc1Cl)NC1CCCC1	i	i	i	i	i	i	nt	nt	nt	nt
CCOC(=O)CSc1nnc(-c2ccc(NS(=O)(=O)c3ccc(C)cc3)cc2)o1	i	i	i	i	i	i	36	27	nt	nt
COc1cccc(NC(=O)CN2C(=O)C(c3ccc(C)cc3)=NC23CCCCCC3)c1	75	i	i	41	i	i	47	i	87	i
CC(C)(C)NC(=O)C(Cc1ccccc1)NS(=O)(=O)c1cccc2nsnc12 (stereo unspecified)	116	i	i	i	i	i	i	i	80	17
SMILES	OX1R antag-1	GPR7 antagonist	CHO parental Ca	OX1R antag-2	TAAR1 antagonist	TAAR1 agonist	OX1R Ca confirm	CHO Ca counter	OX1R HTRF confirm	CHO-K1 HTRF cnt
Cc1ccc(S(=O)(=O)NCc2ccncc2)cc1	i	i	i	i	i	i	nt	nt	nt	nt
COc1cc(/C=N/NC(=O)CCn2c3ccccc3c3ccccc32)ccc1O	54	i	i	75	i	i	37	i	83	i
Cc1ccc(-n2nc(C(=O)N/N=C/c3cccc(C(F)(F)F)c3)c3ccccc3c2=O)cc1C	i	i	i	i	i	i	nt	nt	nt	nt
Cc1nc2ccc(-c3nc4ccccc4o3)cc2[nH]1	105.0	i	i	49.9	i	i	33.4	i	93.6	i
COc1ccc(C(=O)NC(C(=O)OCC(=O)Nc2sccc2C(N)=O)C(C)C)cc1 (stereo unspecified)	i	nt	i	i	i	i	nt	nt	nt	nt
O=C1Nc2ccccc2N=C(c2ccc3c(c2)OCO3)C1N(C(=O)c1ccnc2ccccc12)c1ccccc1 (stereo unspecified)	nt	nt	nt	nt	i	i	nt	nt	nt	nt
CCN(C(=O)CO/N=C/c1ccc(OC)cc1OC)c1c(N)n(Cc2ccccc2)c(=O)[nH]c1=O	92	nt	i	69	i	i	67	i	93	i
Cc1ccc2c(c1)Cc1nc3ccccc3nc1-2	86.6	i	i	i	i	i	33.1	i	90.1	i
O=C(Nc1cccc(S(=O)(=O)NCc2ccco2)c1)c1cc(-c2ccc(F)cc2)nc2ccccc12	65.2	i	i	56.4	57.1	i	29.2	i	i	i
COc1ccc(/C=N/NC(=O)c2ccc3ccccc3c2)cc1OS(=O)(=O)c1ccc(NC(C)=O)cc1	63.0	i	i	59.8	74.4	i	41.0	i	i	i
O=C1OC(CC(=O)N(Cc2nnc(-c3ccccc3Cl)o2)C2CC2)c2ccccc21 (stereo unspecified)	i	nt	i	i	i	i	nt	nt	nt	nt
CCOC(=O)N1CCN(c2nc(-c3cccc(OC)c3)cc(C(F)(F)F)n2)CC1	i	i	i	i	i	i	nt	nt	nt	nt
COC(=O)C1=C(C)NC2=C(C(=O)CCC2)C1c1cn(Cc2ccc(Br)cc2)nc1-c1ccccc1 (stereo unspecified)	74.8	i	i	i	i	i	i	i	i	i
C=CCn1c(SCc2ccccc2C#N)nnc1-c1cc(Br)ccc1O	52.8	i	i	53.1	i	i	i	i	i	i
O=C(CNc1ccccc1F)Nc1cc(S(=O)(=O)N2CCCCC2)ccc1Cl	i	nt	i	i	i	i	nt	nt	nt	nt
CC(CC(=O)Nc1cccc(S(=O)(=O)N2CCCCC2)c1)c1ccccc1 (stereo unspecified)	29.2	nt	i	i	i	i	i	i	i	i
Cc1ccc(CN2CC(N3CCC[C@@H]3C)CS2(=O)=O)cc1 (stereo partly specified)	nt	nt	nt	nt	i	i	nt	nt	nt	nt
